# Bioassay records deposited in PubChem BioAssay by several laboratories.
# The full list was thinned out, with hits kept by preference.
# E coli WT exp: growth inhibitors of wild-type E. coli, primary screen, strain BW25113, expanded library, OD600; growth inhibition, % at 100 µM; 98,000 tested, 0.15% active; OD600 absorbance;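 active = growth inhibition above about 50% at one test dose, limit read from the data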;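 also: growth measured after 20 h incubation at 37 °C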
# E coli RNAP: E. coli RNAP inhibitors, biochemical. E. coli RNA polymerase, fluorescence transcription assay. 62,000 tested, 0.2% active. DNA-directed RNA polymerase subunit beta (Escherichia coli (strain K12)), P0A8V2. inhibition, %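 (tested at 10 µM)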; in the data active = inhibition above about 20%;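 also: 0% = enzyme without compound and 100% = no enzyme blank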
# Target sequence (P0A8V2 whole entry, looked up): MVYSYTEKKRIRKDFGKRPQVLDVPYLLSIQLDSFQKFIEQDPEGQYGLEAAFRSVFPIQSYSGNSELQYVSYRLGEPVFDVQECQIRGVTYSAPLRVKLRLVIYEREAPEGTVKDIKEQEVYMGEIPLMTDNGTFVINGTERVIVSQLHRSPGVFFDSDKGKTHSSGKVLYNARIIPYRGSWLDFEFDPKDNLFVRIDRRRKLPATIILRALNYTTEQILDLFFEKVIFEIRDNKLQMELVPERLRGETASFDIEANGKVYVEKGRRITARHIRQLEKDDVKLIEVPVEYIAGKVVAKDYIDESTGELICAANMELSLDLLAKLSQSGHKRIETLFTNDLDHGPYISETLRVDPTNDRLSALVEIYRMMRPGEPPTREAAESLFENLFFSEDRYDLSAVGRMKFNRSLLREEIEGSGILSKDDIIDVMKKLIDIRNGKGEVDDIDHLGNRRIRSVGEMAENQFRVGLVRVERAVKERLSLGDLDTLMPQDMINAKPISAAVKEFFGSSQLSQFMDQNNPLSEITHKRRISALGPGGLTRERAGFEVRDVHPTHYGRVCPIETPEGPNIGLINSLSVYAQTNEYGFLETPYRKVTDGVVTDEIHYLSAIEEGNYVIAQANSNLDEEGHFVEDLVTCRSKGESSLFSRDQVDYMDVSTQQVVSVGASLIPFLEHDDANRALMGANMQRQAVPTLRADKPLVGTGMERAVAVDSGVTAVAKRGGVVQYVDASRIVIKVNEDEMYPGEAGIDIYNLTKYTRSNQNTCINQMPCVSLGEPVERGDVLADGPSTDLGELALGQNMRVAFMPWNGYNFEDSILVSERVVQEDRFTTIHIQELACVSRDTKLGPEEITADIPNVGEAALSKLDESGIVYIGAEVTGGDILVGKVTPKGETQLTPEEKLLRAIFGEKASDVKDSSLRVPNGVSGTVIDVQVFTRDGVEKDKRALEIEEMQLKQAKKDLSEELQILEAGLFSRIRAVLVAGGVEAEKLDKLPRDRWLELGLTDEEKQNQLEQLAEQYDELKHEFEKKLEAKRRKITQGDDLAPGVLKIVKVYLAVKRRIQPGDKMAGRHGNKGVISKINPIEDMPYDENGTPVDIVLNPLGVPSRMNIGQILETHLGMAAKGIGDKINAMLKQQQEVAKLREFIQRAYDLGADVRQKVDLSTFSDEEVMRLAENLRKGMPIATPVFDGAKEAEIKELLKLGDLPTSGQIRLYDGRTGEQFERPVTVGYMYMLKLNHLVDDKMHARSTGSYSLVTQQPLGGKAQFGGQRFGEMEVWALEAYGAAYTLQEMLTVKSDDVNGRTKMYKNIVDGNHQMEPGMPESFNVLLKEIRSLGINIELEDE
# Ecoli tolC: growth inhibitors of E. coli tolC mutant, primary screen, strain BW25113 ΔtolC::kan, 384-well; OD615; growth inhibition, % at 10 µM (by protocol); 65,000 tested, 2.2% active; AID 573, 2007;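 active = growth inhibition at or above a cutoff equal to the mean over every tested compound plus 3 SD, cut at about 60% in these data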;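 also: growth measured after 20 h incubation at 37 °C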
#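 Doses: one dose of 10 µM final / Material: E. coli BW25113 ΔtolC::kan, tolC deletion mutant strain / Buffer or medium: LB with kanamycin 50 µg/mL / Evaluation: percent growth inhibition / Detection: optical density read at 615 nm / Incubation: 37 °C, 20 h exposure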
# MMP13 inh: human MMP13 inhibitors, primary screen, biochemical, FRET peptide cleavage. MMP-13 fTHP FRET cleavage, Mca fluorescence. inhibition, % at 4 µM. 65,000 tested, 0.07% active;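 active = inhibition above the mean of compound-free control plate wells plus 3 SD, cut at about 14% in these data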;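 also: 0% = DMSO wells and 100% = wells with reference MMP-13 inhibitor after basal subtraction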
# AP complement: alternative complement pathway inhibitors, primary screen, biochemical, ELISA, human serum, orthogonally pooled compounds; LPS-coated ELISA, C3 deposition; tested in compound mixtures; inhibition, % at 5 µM; 62,000 tested, 0.08% active; AID 1235, 2008;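 active = inhibition above 30% in each of the two pooled mixtures holding the compound, so the lower value exceeds 30%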;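 also: 0% = serum in Mg-EGTA without compound and 100% = EDTA serum blank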
#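 Assay system: human serum alternative complement pathway, C3 deposition on LPS-coated wells; Dosing: 5 µM per compound in ten-compound mixtures; Detection: Anti-C3 ELISA, OD 450 nm; Buffer or medium: Mg2+-EGTA GVB++ buffer containing human serum at 1:15 dilution; Timing: 1 h at 37 °C; Replication: two different pools per compound.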
# BAP1 block: inhibitors of BAP1 deubiquitinase, primary screen, biochemical, Ub-AMC fluorescence, kinetic; AID 436, 2006; 72,000 tested, 0.48% active; calls only at 20 µM; recombinant BAP1, Ub-AMC hydrolysis fluorescence kinetic; hits give low values; Ubiquitin carboxyl-terminal hydrolase BAP1 (Homo sapiens), Q92560;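 active = activity remaining at or below 50% of control, provided the compound also passes the data quality filters; inactive = the rest, including low values that fail the filters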;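 also: 100% = DMSO wells rate and 0% = substrate alone blank rate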
# BAP1 inh conf: BAP1 deubiquitinase inhibitors, hit retest, confirmation, orthogonal assay, biochemical, Ub-ethyl ester substrate, HPLC readout; % of control activity, % at 20 µM; 310 tested, 8% active; AID 753, 2007; shares compounds with BAP1 block; purified BAP1, Ub-ethyl ester hydrolysis; hits give low values;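 active = percent of control activity at or below 60%; inconclusive = HPLC trace unusable from injection failure or solvent front hiding peaks; inactive = the rest, plus ubiquitin peak ratio over a set limit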
# Active calls of the source: *; i = inactive; ? = inconclusive; / = not tested or not shown; + = active, no number.
SMILES,E coli WT exp,E coli RNAP,Ecoli tolC,MMP13 inh,AP complement,BAP1 block,BAP1 inh conf
N#Cc1ccc(-c2ccccc2)nc1SCC(=O)c1ccccc1,/,/,/,/,/,i,/
CCCOc1ccc(-c2nc(C#N)c(NCCCn3ccnc3)o2)cc1,-2,/,/,/,/,/,/
COc1ccccc1Oc1coc2cc(O)ccc2c1=O,0,2,11,-24,7,+,92
Cn1c(=O)[nH]c(=O)c2c1nc(SCCO)n2CCc1ccccc1,/,/,/,/,/,i,/
O=C(NC1CCCCCC1)c1c(O)c2ccccc2[nH]c1=O,-13,2,-19,-10,5,i,/
CCOC(=O)c1sc(NC(=O)CSc2nc(C)cc(C)n2)c(C#N)c1C,-4,/,/,/,/,/,/
CCOC(=O)C1CN(c2cc3c(cc2F)c(=O)c(C(=O)O)cn3CC)OC1C(=O)OCC (centres undefined),10,8,98*,-8,13,i,/
CC(=O)N1CCN(c2ccccc2NC(=O)COc2cc(C)ccc2C(C)C)CC1,-21,6,31,-2,17,+,?
O=c1oc(-c2ccccc2)nc2sc3c(c12)CCCC3,-19,/,/,/,/,/,/
CCCCc1ccc(Nc2nc(CCC)cc(=O)[nH]2)cc1,2,12,100*,0,-4,+,88
Cc1ccc(S(=O)(=O)Nc2ccc(Br)cc2C(=O)c2ccc(Cl)cc2)cc1,/,/,/,/,/,i,/
CCNCCNC(=O)c1c(O)c2ccccc2n(CC)c1=O,9,12,-10,-2,6,i,/
Cc1ccc2c(SCC(=O)NCc3ccco3)nc(-c3ccc(F)cc3)nc2c1,-6,-11,26,5,-14,+,61
CC(C)Cn1c2c(c(O)c(C(=O)Nc3nccs3)c1=O)CCCC2,3,5,24,-3,6,+,115
CCOC(=O)c1c(NC(=O)c2ccc(-n3cnnn3)cc2)sc2c1CCCC2,/,0,-2,-1,0,+,121
CCOc1cc(C(=O)Nc2cccc3c2C(=O)c2ccccc2C3=O)cc(OCC)c1OCC,/,/,/,/,/,i,/
C=CCNc1oc(Cc2cccc3ccccc23)nc1C#N,-3,11,39,-2,10,i,/
O=C(NCC1CCCO1)c1c(O)c2ccccc2[nH]c1=O (centres undefined),1,13,3,5,-1,+,106
O=C(CCS(=O)(=O)c1ccccc1)Nc1nc2c(s1)COc1ccccc1-2,-6,-2,19,-2,24,+,106
Cc1ccc(Cn2ncc3c(N4CCN(c5ccccc5C)CC4)ncnc32)cc1,-23,8,27,7,10,+,95
Cc1cccc2sc(NC(=O)CNS(=O)(=O)c3ccc(Br)s3)nc12,-5,-13,31,5,2,i,/
NS(=O)(=O)c1ccc(CNC(=O)NC23CC4CC(CC(C4)C2)C3)cc1,1,4,13,5,10,+,128
c1ccc(-c2nc(N3CCOCC3)c3ccccc3n2)nc1,3,5,11,3,6,i,/
O=C(CN(Cc1ccccc1)S(=O)(=O)c1ccc2c(c1)OCCO2)Nc1ccc2c(c1)OCCO2,-3,5,24,-4,12,+,144
N#Cc1cc(-c2ccccc2)nn1-c1ccccc1,-4,5,3,0,5,+,89
SMILES,E coli WT exp,E coli RNAP,Ecoli tolC,MMP13 inh,AP complement,BAP1 block,BAP1 inh conf
CC(C)c1ccc(-c2noc(C3CCCN(C(=O)c4ccc(F)cc4F)C3)n2)cc1 (centres undefined),-22,/,68*,-5,-3,i,/
COc1ccc(N=C2CCCN2CC(N)=O)cc1,2,1,-14,2,7,+,87
COc1ccc2nc(NC(=O)CCc3nc(-c4ccccc4F)no3)sc2c1,-8,5,-27,3,-1,+,40*
CCOc1ccc2nc(NC(=O)CSc3nnnn3C3CCCCC3)sc2c1,-5,6,44,1,-1,i,/
CCOc1ccc(-c2nc(-c3ccccc3C)no2)cc1,/,4,-1,4,10,+,102
Clc1ccc(OCc2nn3c(-c4ccco4)nnc3s2)c(Cl)c1,6,-2,-10,2,10,+,106
O=C1CN(C(=O)c2ccc(N3CCCCC3)c([N+](=O)[O-])c2)c2ccccc2N1,/,/,/,/,/,i,/
O=C(Nc1nc2ccc(Cl)cc2s1)c1ccc(Br)o1,-10,0,-11,-5,10,+,81
COc1ccc(-n2c(COc3ccc4ccccc4c3)nnc2SCC(=O)NCc2ccco2)cc1,-32,/,/,/,/,/,/
Cc1ccc2c(c1)c1c(n2CC(O)Cn2nc(C)c(Br)c2C)C(=O)CCC1 (centres undefined),-11,-1,-7,-4,17,+,91
CCOc1ccccc1NC(=O)COc1cc(C)ccc1C(C)(C)C,/,/,/,/,/,i,/
COc1ccc(C2C(C(C)=O)=C(C)N=c3s/c(=C\c4ccco4)c(=O)n32)c(OC)c1 (centres undefined),-17,/,30,6,23,+,76
COC(=O)c1ccc(NC(=O)CSc2nnc(COc3ccc4c(c3)CCCC4)o2)cc1,-6,4,5,3,13,+,82
C=CCn1c(CCNC(=O)c2ccccc2F)nnc1SCC(=O)Nc1nc(C)cs1,5,-9,8,6,-9,+,113
CCOC(=O)Cc1csc(-n2sc3ccccc3c2=O)n1,6,7,-26,3,0,+,42*
Cc1cccc(C)c1NC(=O)Cn1nnc(-c2ccc(N3CCOCC3)cc2)n1,-2,-3,-2,1,4,+,114
CCOC(=O)C1CCN(S(=O)(=O)c2ccc3c4c(cccc24)C(=O)N3)CC1,-1,-7,-7,-103,3,+,120
COc1cccc(NC(=O)c2ccccc2-c2nc(-c3ccc(Cl)cc3)no2)c1,-5,6,36,0,-1,+,?
COc1cc(C(=O)Nc2ccc(S(=O)(=O)N3CCCCC3C)cc2)cc(OC)c1OC (centres undefined),-6,5,6,-7,-13,i,/
O=C(NCc1ccccc1)c1c[nH]c2ccc(S(=O)(=O)Nc3ccc4c(c3)OCCO4)cc2c1=O,-14,-6,61*,-4,-4,+,?
